Values after ≈ are worked out from the molar mass of the structure shown. Active and inactive are the calls of the source. The rule behind the calls is not given here.

Data set [1] in a line: Inhibition of fatty acid synthesis in human HCT-116 cells assessed as reduction in [14C] acetic acid uptake preincubated for 60 mins followed by [14C]acetic acid addition and measured after 2 hrs by topcount scintillation counting method. The format is functional, cell-based. The procedure, abridged:
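HCT-116 cells, 50,000/well, cultured overnight in RPMI with 10% FBS and penicillin/streptomycin at 37 °C, 5% CO₂. Compound added in RPMI with 0.1% fatty acid-free BSA for 60 min. Then 0.1 μCi/well [¹⁴C]acetic acid for 2 h at 37 °C. Cells washed with PBS and radioactivity counted. DMSO wells set as 0%; 100 nM reference inhibitor as 100%. IC50 is the mean of duplicates with 95% CI.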

The target of data set [2] is T1, Acetyl-CoA carboxylase 1 (Homo sapiens, UniProt Q13085). In words: Inhibition of recombinant human N-terminal His6-tagged ACC1 expressed in baculovirus infected Sf9 insect cells using acetyl-CoA as substrate preincubated for 60 mins followed by substrate addition and measured after 30 mins Rapidfire-Mass spectrometry. The procedure, abridged:
(§1)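 Human ACC1 or ACC2 from baculovirus-infected SF-9 cells (27 °C, 3 days), purified and dialyzed. Compound in DMSO diluted in 50 mM HEPES pH 7.5, 10 mM MgCl₂, 10 mM tripotassium citrate, 2 mM DTT, 0.001% fatty acid-free BSA. Enzyme and compound preincubated 60 min at room temperature. Substrate added: 50 mM KHCO₃, ATP, acetyl-CoA. Reaction ran 30 min at room temperature.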

The target of data set [3] is T2, Acetyl-CoA carboxylase 2 (Homo sapiens, UniProt O00763). The data set can be described thus: Inhibition of recombinant human N-terminal His6-tagged ACC2 expressed in baculovirus infected Sf9 insect cells using acetyl-CoA as substrate preincubated for 60 mins followed by substrate addition and measured after 30 mins Rapidfire-Mass spectrometry. A digest of the protocol: as §1
Target sequence in this assay (O00763 whole entry): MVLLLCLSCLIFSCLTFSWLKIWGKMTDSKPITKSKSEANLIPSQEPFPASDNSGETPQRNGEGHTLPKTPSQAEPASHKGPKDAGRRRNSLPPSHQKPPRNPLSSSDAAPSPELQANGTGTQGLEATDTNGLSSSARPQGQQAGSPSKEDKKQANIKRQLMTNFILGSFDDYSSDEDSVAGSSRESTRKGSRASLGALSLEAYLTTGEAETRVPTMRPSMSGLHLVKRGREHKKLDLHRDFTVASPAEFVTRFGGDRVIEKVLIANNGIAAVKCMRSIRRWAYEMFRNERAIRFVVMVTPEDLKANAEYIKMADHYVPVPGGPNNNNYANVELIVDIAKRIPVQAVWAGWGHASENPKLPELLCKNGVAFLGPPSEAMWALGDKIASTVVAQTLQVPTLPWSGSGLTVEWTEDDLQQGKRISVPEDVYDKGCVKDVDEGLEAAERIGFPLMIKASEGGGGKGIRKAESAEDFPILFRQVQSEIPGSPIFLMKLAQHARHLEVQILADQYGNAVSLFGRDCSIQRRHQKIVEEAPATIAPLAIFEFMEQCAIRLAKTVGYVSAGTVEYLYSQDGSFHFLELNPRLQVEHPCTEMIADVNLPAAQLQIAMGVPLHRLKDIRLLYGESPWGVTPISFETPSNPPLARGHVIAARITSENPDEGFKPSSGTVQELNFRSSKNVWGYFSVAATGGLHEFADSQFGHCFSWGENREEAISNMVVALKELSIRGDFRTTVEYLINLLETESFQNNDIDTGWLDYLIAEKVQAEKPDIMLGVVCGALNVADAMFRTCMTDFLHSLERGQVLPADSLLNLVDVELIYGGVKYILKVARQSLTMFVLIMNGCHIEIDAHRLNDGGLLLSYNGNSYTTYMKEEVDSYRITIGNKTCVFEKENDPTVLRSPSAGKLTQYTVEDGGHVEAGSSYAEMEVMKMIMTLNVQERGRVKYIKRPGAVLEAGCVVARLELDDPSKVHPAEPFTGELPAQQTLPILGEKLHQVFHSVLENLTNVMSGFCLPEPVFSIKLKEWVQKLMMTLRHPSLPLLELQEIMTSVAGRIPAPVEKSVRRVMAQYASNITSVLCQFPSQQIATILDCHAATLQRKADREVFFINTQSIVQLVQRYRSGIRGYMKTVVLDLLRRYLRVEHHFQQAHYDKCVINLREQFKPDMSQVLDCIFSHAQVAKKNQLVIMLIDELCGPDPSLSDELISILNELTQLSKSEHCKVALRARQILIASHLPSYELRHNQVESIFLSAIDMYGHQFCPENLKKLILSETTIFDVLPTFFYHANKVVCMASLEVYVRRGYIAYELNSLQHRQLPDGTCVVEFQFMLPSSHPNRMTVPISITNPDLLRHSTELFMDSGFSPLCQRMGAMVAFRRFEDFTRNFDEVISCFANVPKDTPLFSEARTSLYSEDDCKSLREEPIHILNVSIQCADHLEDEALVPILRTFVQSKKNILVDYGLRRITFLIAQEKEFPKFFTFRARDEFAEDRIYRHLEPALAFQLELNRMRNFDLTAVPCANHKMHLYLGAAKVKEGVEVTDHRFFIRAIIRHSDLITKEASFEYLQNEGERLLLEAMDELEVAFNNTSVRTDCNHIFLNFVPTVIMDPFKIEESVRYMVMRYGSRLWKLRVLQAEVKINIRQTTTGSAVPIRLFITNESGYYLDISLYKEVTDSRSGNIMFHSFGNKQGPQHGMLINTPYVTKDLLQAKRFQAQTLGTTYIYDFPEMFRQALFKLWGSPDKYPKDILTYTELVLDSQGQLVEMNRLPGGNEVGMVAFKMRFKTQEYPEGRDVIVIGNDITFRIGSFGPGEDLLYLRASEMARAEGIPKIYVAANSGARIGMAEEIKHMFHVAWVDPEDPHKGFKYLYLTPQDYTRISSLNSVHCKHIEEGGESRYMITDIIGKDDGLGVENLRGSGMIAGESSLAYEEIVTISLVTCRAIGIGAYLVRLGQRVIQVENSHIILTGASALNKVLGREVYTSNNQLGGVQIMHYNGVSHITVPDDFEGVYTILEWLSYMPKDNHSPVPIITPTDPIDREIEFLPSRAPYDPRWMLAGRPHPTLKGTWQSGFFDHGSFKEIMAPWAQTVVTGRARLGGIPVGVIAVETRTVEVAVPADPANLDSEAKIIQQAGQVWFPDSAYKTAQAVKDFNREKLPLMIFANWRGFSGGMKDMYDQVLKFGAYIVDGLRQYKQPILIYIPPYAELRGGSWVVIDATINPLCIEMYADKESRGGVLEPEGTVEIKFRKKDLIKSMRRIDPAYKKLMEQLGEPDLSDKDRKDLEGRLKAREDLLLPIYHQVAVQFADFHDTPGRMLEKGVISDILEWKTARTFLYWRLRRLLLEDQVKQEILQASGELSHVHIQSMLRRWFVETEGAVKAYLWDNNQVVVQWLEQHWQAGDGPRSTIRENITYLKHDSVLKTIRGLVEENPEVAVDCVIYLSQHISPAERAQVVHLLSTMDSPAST

Data set [4] in a line: Solubility of compound in pH 6.8 buffer. The format is physicochemical. The procedure, abridged:
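Solubility measured at pH 6.8.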

In data set [5] the target is T2, Acetyl-CoA carboxylase 2. In words: Inhibition of recombinant human N-terminal His6-tagged ACC2 expressed in baculovirus infected Sf9 insect cells at 10 uM using acetyl-CoA as substrate preincubated for 60 mins followed by substrate addition and measured after 30 mins Rapidfire-Mass spectrometry relative to control. To be noted: time 90.0 min.
Target sequence in this assay (O00763 whole entry, looked up): as the sequence (O00763 whole entry) above
The target of data set [6] is T1, Acetyl-CoA carboxylase 1. In words: Inhibition of recombinant human N-terminal His6-tagged ACC1 expressed in baculovirus infected Sf9 insect cells at 10 uM using acetyl-CoA as substrate preincubated for 60 mins followed by substrate addition and measured after 30 mins Rapidfire-Mass spectrometry relative to control. To be noted: time 90.0 min.
A short description of data set [7]: AUC (0 to 8 hrs) in ICR mouse at 0.1 mg/kg, iv or 1 mg/kg, po. The format is ADME, organism-based. Set-up: dose 1 mg/kg. Particulars: in vivo. A digest of the protocol:
(§2)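 Male ICR mice, n = 3. Doses: 0.1 mg/kg i.v. and 1 mg/kg p.o. AUC covers 0–8 h.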

Data set [8] in a line: Metabolic stability in mouse liver microsomes. The class given is ADME, Microsome. To be noted: read-out: Stabilty. (In general: Liver microsomes are vesicles of endoplasmic reticulum, rich in cytochrome P450 enzymes.)
Data set [9] in a line: Solubility of compound in pH 1.2 buffer. The class given is physicochemical.
The nature of data set [10]: Lipophilicity, log D of compound. The format is physicochemical. Particulars: octanol/water.
The nature of data set [11]: Permeability of compound at pH 7.4 by PAMPA. The format is ADME. Particulars: read-out: permeability. A general note: In PAMPA a lipid-coated filter parts donor from acceptor wells.
Another data set addresses Cytochrome P450 2C9 (Homo sapiens, UniProt P11712). The data set can be described thus: Inhibition of CYP2C9 (unknown origin) relative to control. The class given is ADME.
Data set [12] in a line: Metabolic stability in human liver microsomes. The class given is ADME, Microsome. Particulars: read-out: Stabilty.
The nature of data set [13]: Oral bioavailability in ICR mouse at 1 mg/kg. The class given is ADME, organism-based. Particulars: in vivo. The procedure, abridged: as §2
In another data set the target is T3, Cytochrome P450 2C8 (Homo sapiens, UniProt P10632).
T3 sequence (P10632 whole entry): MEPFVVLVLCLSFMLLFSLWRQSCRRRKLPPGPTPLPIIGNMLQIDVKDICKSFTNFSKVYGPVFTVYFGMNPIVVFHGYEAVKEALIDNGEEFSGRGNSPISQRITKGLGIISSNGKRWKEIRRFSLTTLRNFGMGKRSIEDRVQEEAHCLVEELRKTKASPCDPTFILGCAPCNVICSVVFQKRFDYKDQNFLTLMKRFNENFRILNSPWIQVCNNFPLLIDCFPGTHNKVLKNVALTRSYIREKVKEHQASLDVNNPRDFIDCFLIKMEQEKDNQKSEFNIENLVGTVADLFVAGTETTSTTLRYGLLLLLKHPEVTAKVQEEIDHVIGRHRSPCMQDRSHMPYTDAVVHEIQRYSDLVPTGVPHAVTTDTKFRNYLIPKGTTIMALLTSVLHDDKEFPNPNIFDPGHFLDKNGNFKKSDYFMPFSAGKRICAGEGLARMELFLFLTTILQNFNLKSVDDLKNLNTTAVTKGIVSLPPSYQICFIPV
In words: Inhibition of CYP2C8 (unknown origin) relative to control. The format is ADME.

The nature of data set [14]: Permeability of compound at pH 5 by PAMPA. The format is ADME. Particulars: read-out: permeability.
A further data set relates to Mus musculus. In words: Inhibition of fatty acid synthesis in human HCT-116 cells xenografted BALB/cA Jc1 nu/nu mouse assessed as reduction in malonyl-CoA concentration in tumor at 100 mg/kg, po administered as single dose measured after 2 to 16 hrs by RPLC-MS/MS analysis. To be noted: time 2-16 hrs. The format is functional, organism-based. A digest of the protocol:
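Female BALB/cA Jcl-nu/nu mice, 6 weeks old, carrying s.c. hind-flank HCT-116 xenografts (cells in HBSS with Matrigel). Mice randomized by tumor volume. Single oral dose of 100 mg/kg in 0.5% methyl cellulose, or vehicle. Tumors collected 2 and 16 h after dosing, snap-frozen and pulverized under liquid N₂. Malonyl-CoA measured by RPLC-MS/MS against a calibration curve with [¹³C₃]-malonyl-CoA as internal standard.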
(In general: A xenograft is tissue or cells of one species grown in another, often human tumour cells in immunodeficient mice.)

For another data set, the species on record is Homo sapiens. In words: Selectivity ratio of IC50 for inhibition of recombinant human N-terminal His6-tagged ACC2 expressed in baculovirus infected Sf9 insect cells to IC50 for inhibition of recombinant human N-terminal His6-tagged ACC1 expressed in baculovirus infected Sf9 insect cells.

Take `CC(=O)NC(C)c1ccc(OCc2ccc(Oc3cccc(OCC4CC4)c3)cc2)cc1` (centres undefined): the IC50 (usually the midpoint of a concentration-inhibition curve) in [1] is 420 nM; on Acetyl-CoA carboxylase 1 [2] it was 220 nM; at Acetyl-CoA carboxylase 2 [3], > 10000 nM.

As for `CC(=O)NC(C)c1cnc(OCc2c(F)cc(Oc3cccc(OCC4CC4)c3)cc2F)cn1` (centres undefined), the results for the IC50 (in [1]; on Acetyl-CoA carboxylase 1 [2]; at Acetyl-CoA carboxylase 2 [3]) were 180 nM, 89 nM and > 10000 nM, respectively. For the same compound, in data set [4], the solubility (commonly the dissolved amount per volume that the medium holds) was determined as 0.46 µg/mL (≈ 0.98 µM).

Turning to `CCCc1ccc(Oc2ccc(-c3ccc(C(C)NC(C)=O)cc3)cc2)cc1` (centres undefined), the inhibition (usually the percentage by which the read-out fell short of the control) amounted to 11% on Acetyl-CoA carboxylase 2 [5] and 38% on Acetyl-CoA carboxylase 1 [6].

For the compound `CC(=O)NC(C)c1ccc(OCc2c(F)cc(Oc3cccc(OCC4CC4)c3)cc2F)cc1` (centres undefined), the 50% inhibitory concentration (IC50) was 9.7 nM in data set [1], 15 nM on Acetyl-CoA carboxylase 1 [2] and > 10000 nM on Acetyl-CoA carboxylase 2 [3]. In addition, in data set [7], the AUC(0-t) (in general, the area under the concentration-time curve up to a stated or last time point) came out at 1580 ng·h/mL. Also, the microsomal CLint turned out to be 36 µL/min/mg in data set [8] and 30 µL/min/mg in data set [12]. Besides, the results for the solubility in data set [9] and in [4] were < 0.23 µg/mL and < 0.21 µg/mL, respectively. For the same compound, in data set [10], the logD (as a rule, lipophilicity at a set pH, counting ionised and neutral species) came to 5.01. In addition, the Papp in data set [11] is 11.1 ×10⁻⁶ cm/s; in [14] it was 34.6 ×10⁻⁶ cm/s. The “inhibition (INH)” value was -22.7% at Cytochrome P450 2C9 and 31.4% at Cytochrome P450 2C8. In addition, the bioavailability (in general, the share of a dose that reaches the circulation, judged against a reference dose that is usually intravenous) in [13] came out at 31.1%.

For `CCCCOc1cccc(Oc2ccc(-c3ccc(C(C)NC(C)=O)cc3)cc2)c1` (centres undefined), the values for the IC50 at Acetyl-CoA carboxylase 1 [2] and at Acetyl-CoA carboxylase 2 [3] were 120 nM and 210 nM, respectively.

Take `CC(=O)NC(C)c1ccc(OCc2c(F)cc(Oc3cccc(OCC4CC4)c3)cc2F)nc1` (centres undefined): the IC50 in [1] is 24 nM; on Acetyl-CoA carboxylase 1 [2], 17 nM; on Acetyl-CoA carboxylase 2 [3] it was > 10000 nM. In data set [7], the AUC(0-t) is 5350 ng·h/mL. In addition, the results for the microsomal CLint in [8] and in data set [12] were 17 µL/min/mg and 12 µL/min/mg, respectively. In addition, the solubility in data set [9] and in data set [4] was < 0.23 µg/mL each time. Moreover, in [10], the logD stood at 4.82. The Papp in [11] stood at 68.3 ×10⁻⁶ cm/s; in data set [14], 66.2 ×10⁻⁶ cm/s. The “inhibition (INH)” value is listed as -13.8% against Cytochrome P450 2C9 and 32% against Cytochrome P450 2C8. Besides, the bioavailability in [13] is 70.5%. Moreover, the inhibition entry in the data set on Mus musculus is “Active”.

For `CC(=O)NC(C)c1ccc(-c2ccc(Oc3cccc(OCC4CC4)c3)cc2)cc1` (centres undefined), the Ratio IC50 in the data set listed under Homo sapiens is 2.5. The IC50 at Acetyl-CoA carboxylase 1 [2] was 60 nM; at Acetyl-CoA carboxylase 2 [3], 150 nM.

In the case of `CCCOc1ccc(Oc2ccc(-c3ccc(C(C)NC(C)=O)cc3)cc2)cc1` (centres undefined), the inhibition was determined as 51% on Acetyl-CoA carboxylase 2 [5] and 50% at Acetyl-CoA carboxylase 1 [6].

As to `CC(=O)NC(C)c1ccc(OCc2c(F)cc(Oc3cccc(OCC4CC4)c3)cc2F)nn1` (centres undefined), the IC50 in [1] was 110 nM; at Acetyl-CoA carboxylase 1 [2], 31 nM; at Acetyl-CoA carboxylase 2 [3] it was > 10000 nM. Besides, the solubility in [4] stood at 2.3 µg/mL (≈ 4.9 µM).

Turning to `COCCc1ccc(Oc2ccc(-c3ccc(C(C)NC(C)=O)cc3)cc2)cc1` (centres undefined), the results for the inhibition on Acetyl-CoA carboxylase 2 [5] and on Acetyl-CoA carboxylase 1 [6] were 6% and 49%, respectively. Moreover, the 50% inhibitory concentration (IC50) on Acetyl-CoA carboxylase 2 [3] is > 30000 nM.

In the case of `CC(=O)NC(C)c1ccc(Oc2ccc(Oc3cccc(OCC4CC4)c3)cc2)cc1` (centres undefined), the results for the IC50 at Acetyl-CoA carboxylase 1 [2] and on Acetyl-CoA carboxylase 2 [3] were 39 nM and 20 nM, respectively.

Take `CC(=O)NC(C)c1ccc(OCc2ccc(Oc3cccc(OCC4CC4)c3)cc2F)cc1` (centres undefined): the half-maximal inhibitory concentration (IC50) in [1] was 63 nM; at Acetyl-CoA carboxylase 1 [2] it was 69 nM; on Acetyl-CoA carboxylase 2 [3], > 10000 nM.

Consider `CC(=O)NC(C)c1ccc(OCc2ccc(Oc3cccc(OCC4CC4)c3)nc2)cc1` (centres undefined), for which the IC50 in data set [1] was 900 nM; at Acetyl-CoA carboxylase 1 [2], 790 nM; at Acetyl-CoA carboxylase 2 [3], > 10000 nM.

For `CC(=O)NC(C)c1ccc(OCc2c(F)cc(Oc3cccc(OCC4CC4)c3)cc2F)cn1` (centres undefined), the IC50 in data set [1] was 70 nM; at Acetyl-CoA carboxylase 1 [2] it was 38 nM; at Acetyl-CoA carboxylase 2 [3] it was > 10000 nM. In data set [4], the solubility turned out to be 1.5 µg/mL (≈ 3.2 µM).

With `CC(=O)NC(C)c1ccc(OCc2ccc(Oc3cccc(OCC4CC4)c3)cn2)cc1` (centres undefined), the IC50 was > 1000 nM in data set [1], 1200 nM on Acetyl-CoA carboxylase 1 [2] and > 10000 nM at Acetyl-CoA carboxylase 2 [3].

Take `COCCc1cccc(Oc2ccc(-c3ccc(C(C)NC(C)=O)cc3)cc2)c1` (centres undefined): the values for the IC50 at Acetyl-CoA carboxylase 1 [2] and on Acetyl-CoA carboxylase 2 [3] were 130 nM and 98 nM, respectively.

For the origin of these results see ChEMBL document CHEMBL4706693, “Design and synthesis of a monocyclic derivative as a selective ACC1 inhibitor by chemical modification of biphenyl ACC1/2 dual inhibitors” (Bioorg Med Chem, 2021).
